From BindingDB's records for doi:10.1021/jm030913e (Ucb Pharma, 2004)

Target: Synaptic vesicle glycoprotein 2A (Rattus norvegicus, UniProt Q02563)
Assay: In vitro inhibitory activity against [3H](2S)-2-[4-(3-azidophenyl)-2-oxopyrrolidin-1-yl]butanamide binding to levetiracetam binding site
Method in brief: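 Rat cerebral cortex membranes (male Sprague-Dawley, 200–250 g), homogenised in Tris-HCl/sucrose at 4 °C, washed, preincubated 15 min at 37 °C. Binding: 4 °C for 120 min in 50 mmol/L Tris-HCl pH 7.4 with 2 mmol/L MgCl2, 1–2 × 10^-9 mol/L tritiated azidophenyl radioligand, rising test concentrations. Nonspecific binding with 10^-3 mol/L levetiracetam. Rapid filtration, scintillation counting. pIC50 is the mean of two independent determinations.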

Chain of Synaptic vesicle glycoprotein 2A (Q02563 whole entry): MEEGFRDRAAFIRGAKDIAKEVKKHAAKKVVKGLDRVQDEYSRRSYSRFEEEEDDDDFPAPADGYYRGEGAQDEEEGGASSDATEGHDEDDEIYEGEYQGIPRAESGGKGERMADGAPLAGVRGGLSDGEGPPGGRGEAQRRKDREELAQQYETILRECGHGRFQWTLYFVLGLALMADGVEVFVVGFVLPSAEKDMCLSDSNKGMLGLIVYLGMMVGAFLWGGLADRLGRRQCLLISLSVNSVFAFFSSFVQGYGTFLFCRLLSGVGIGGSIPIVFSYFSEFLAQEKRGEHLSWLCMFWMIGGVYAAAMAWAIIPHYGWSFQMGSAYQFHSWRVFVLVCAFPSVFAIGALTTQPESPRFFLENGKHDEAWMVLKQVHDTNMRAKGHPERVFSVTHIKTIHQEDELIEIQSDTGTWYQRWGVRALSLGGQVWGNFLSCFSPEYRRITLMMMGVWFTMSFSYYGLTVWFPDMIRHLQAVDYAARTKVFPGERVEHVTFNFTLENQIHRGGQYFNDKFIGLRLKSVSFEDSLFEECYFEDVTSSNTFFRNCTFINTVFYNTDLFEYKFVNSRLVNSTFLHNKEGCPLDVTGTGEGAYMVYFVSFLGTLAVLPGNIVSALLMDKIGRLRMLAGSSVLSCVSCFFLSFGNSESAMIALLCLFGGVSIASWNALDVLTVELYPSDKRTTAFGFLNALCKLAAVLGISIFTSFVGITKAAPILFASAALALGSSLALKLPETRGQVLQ

Structure (SMILES) | IC50 [µM]
CCC[C@H](C(N)=O)N1CCCC1=O | 999
CC[C@@H](C(N)=O)N1C[C@H](CO[N+](=O)[O-])CC1=O | 0.1
CC[C@@H](C(N)=O)N1C[C@H](CSC)CC1=O | 0.125
CC[C@@H](C(N)=O)N1C[C@H](CCl)CC1=O | 0.199
CCCCN(C(=O)CC)[C@@H](CC)C(N)=O | 9.99
CC[C@@H](C(=N)N)N1CCCC1=O | 12.5
CC[C@@H](C(N)=O)N1C[C@H](CBr)CC1=O | 0.251
CC[C@@H](C(N)=O)N1CC(CC(C)(C)C)CC1=O (stereo partly specified) | 0.794
CCC(C(N)=O)N1CC(C(C)C)CC1=O (stereo unspecified) | 3.98
CC[C@@H](C(N)=O)N1C[C@H](CI)CC1=O | 0.158
CCCCC1CC(=O)N(C(CC)C(N)=O)C1 (stereo unspecified) | 0.398
CCCCCCCCN(C(=O)CC)C(CC)C(N)=O (stereo unspecified) | 3.98
CCC(C(N)=O)N1C(=O)CCC1(C)C (stereo unspecified) | 63
C[C@@H](C(N)=O)N1CCCC1=O | 3.16
CC[C@@H](C(N)=O)N(C)C(C)=O | 15.8
CCCCCCCN(C(=O)Cc1ccc(OC)cc1)C(CC)C(N)=O (stereo unspecified) | 2.51
CCCC1(C)CC(=O)N([C@@H](CC)C(N)=O)C1 (stereo partly specified) | 0.398
CCC(C(=O)N(C)O)N1CCCC1=O (stereo unspecified) | 19.9
CC[C@@H](C(N)=O)N1CC(NC(=O)OC)CC1=O (stereo partly specified) | 1.58
CC[C@@H](C(=O)NC)N1CCCC1=O | 12.5
CCC(C(N)=O)N1CC(Cc2ccccc2)CC1=O (stereo unspecified) | 2.51

Structure (SMILES) | IC50 [µM]
CC[C@@H](C(N)=O)N1CCC(C)C1=O (stereo partly specified) | 19.9
CCC[C@H]1CC(=O)N([C@@H](CC)C(N)=O)C1 | 0.251
CC[C@@H](C(N)=O)N1C[C@H](C)CC1=O | 1.25
CCCCCCCCN(C(=O)Cc1ccc(Cl)cc1)C(CC)C(N)=O (stereo unspecified) | 1.99
CCCCCC1CC(=O)N(C(CC)C(N)=O)C1 (stereo unspecified) | 1.25
CCC1CC(=O)N([C@@H](CC)C(N)=O)C1 (stereo partly specified) | 1.25
CC(C)C(C(N)=O)N1CCCC1=O (stereo unspecified) | 19.9
CC[C@@H](C(N)=O)N1CC(CC2CC2)CC1=O (stereo partly specified) | 0.125
CCC(C(N)=O)N1CC(COC)CC1=O (stereo unspecified) | 1.58
CCC[C@@H](C(N)=O)N1CCCC1=O | 5.01
CCCCCN(C(=O)CC)C(CC)C(N)=O (stereo unspecified) | 1.99
CC[C@@H](C(N)=O)N1C(=O)CCC1C (stereo partly specified) | 2.51
CC[C@@H](C(=O)NO)N1CCCC1=O | 1.99
CC[C@@H](C(N)=O)N1C[C@H](CF)CC1=O | 1.25
CCC(C(=O)NN)N1CCCC1=O (stereo unspecified) | 6.3
CC[C@@H](C(N)=O)N1C[C@H](CN=[N+]=[N-])CC1=O | 0.0794
NC(=O)CN1CCCC1=O [2-(2-oxopyrrolidin-1-yl)acetamide] | 39.8
CC[C@H](C(N)=O)N1CCCC1=O [Levitiracetam] | < 999
CC[C@@H](C(N)=O)N1CCCC1=O [UCB-22059] | 0.794
CCC[C@@H]1CC(=O)N([C@@H](CC)C(N)=O)C1 [UCB-34714] | 0.1
